The source of these data is ChEMBL document CHEMBL5356943, “Development of anti-HBV agents targeting HBV capsid proteins” (RSC Med Chem, 2023).

Series [1] relates to Hepatitis B virus. As to the kind of experiment: Antiviral activity against Hepatitis B virus genotype C infected in chimeric humanized liver mouse model PXB cells assessed as inhibition of HBcrAg level treated with infected cells on day 2 and measured on day 12 to 14 by ELISA. The format is functional, organism-based. An outline of the steps: (§1)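 Human hepatocytes (PXB cells) from chimeric humanized-liver mice were seeded in 96-well plates, with serially diluted compound in fresh medium added on day 2. HBV genotype C was added on day 0. After 20–28 h, cells were PBS-washed and medium plus compound replenished. Supernatants were harvested on days 12–14, and antigen was quantified by ELISA. EC50 is the concentration giving 50% antigen reduction.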

Series [2] relates to Hepatitis B virus. The series can be described thus: Antiviral activity against Hepatitis B virus genotype C infected in chimeric humanized liver mouse model PXB cells assessed as inhibition of HBsAg level treated with infected cells on day 2 and measured on day 12 to 14 by ELISA. The format is functional, organism-based. An outline of the steps:
as §1

The nature of series [3]: Cytotoxicity against human HepG2 cells assessed as reduction in cell viability incubated for 7 days by MTT assay. The format is toxicity, cell-based. Conditions: time 7 day. In a few lines:
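HepG2 (human hepatocellular carcinoma) viability by MTT assay, optical density read on a kinetic microplate reader. CC50 is the concentration giving 50% reduction of viability. Mean of at least two independent experiments.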

A short description of series [4]: Ratio of compound EC50 to N-((5-bromopyridin-2-yl)carbamothioyl)-4-chlorobenzamide EC50 for antiviral activity against Hepatitis B virus genotype C infected in chimeric humanized liver mouse model PXB cells assessed as inhibition of HBcrAg level treated with infected cells on day 2 and measured on day 12 to 14 by ELISA. Conditions: time 10-12 day. The format is functional. An outline of the steps: (§2)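 PXB hepatocytes received serially diluted compound on day 2 and HBV genotype C on day 0. After 20–28 h, cells were washed and compound-containing medium renewed. Supernatant antigen on days 12–14 was measured by ELISA to give EC50 (50% antigen reduction). Each value is expressed as a ratio to the EC50 of the parent lead compound in the same antigen assay.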

Series [5] in a line: Ratio of compound EC50 to N-((5-bromopyridin-2-yl)carbamothioyl)-4-chlorobenzamide EC50 for antiviral activity against Hepatitis B virus genotype C infected in chimeric humanized liver mouse model PXB cells assessed as inhibition of HBsAg level treated with infected cells on day 2 and measured on day 12 to 14 by ELISA. It counts as functional. Conditions: time 10-12 day. In a few lines:
as §2

Series [6] can be described thus: Cytotoxicity against human Huh-7 cells assessed as reduction in cell viability by MTT assay. It counts as toxicity, cell-based. An outline of the steps: (§3)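 Each cell line cultured with serially diluted compound, then viability measured by MTT assay on a microplate reader. CC50 is the concentration giving 50% reduction of viability.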
Series [7] is described as follows: Cytotoxicity against human Li-7 cells assessed as reduction in cell viability by MTT assay. It counts as toxicity, cell-based. In a few lines: as §3
The nature of series [8]: Cytotoxicity against human HLE cells assessed as reduction in cell viability by MTT assay. The format is toxicity, cell-based. An outline of the steps:
as §3

Series [9] can be described thus: Cytotoxicity against human LI90 cells assessed as reduction in cell viability by MTT assay. It counts as toxicity, cell-based. In a few lines: as §3
The nature of series [10]: Cytotoxicity against human HuCCT-1 cells assessed as reduction in cell viability by MTT assay. It counts as toxicity, cell-based. An outline of the steps:
as §3

A short description of series [11]: Cytotoxicity against human RBE cells assessed as reduction in cell viability by MTT assay. It counts as toxicity, cell-based. In a few lines:
as §3

Series [12] can be described thus: Cytotoxicity against human SSP-25 cells assessed as reduction in cell viability by MTT assay. It counts as toxicity, cell-based. In a few lines: as §3
Series [13] in a line: Cytotoxicity against human G415 cells assessed as reduction in cell viability by MTT assay. The format is toxicity, cell-based. In a few lines:
as §3

Molecules are shown by their SMILES. Bounds are passed on as bounds.

Consider `O=C(NC(=S)Nc1ccc(Br)cn1)c1ccc(Cl)cc1`, for which the 50% effective concentration (EC50) stood at 0.044 µM in the series with Hepatitis B virus [1] and 0.69 µM in the series with Hepatitis B virus [2]. For the same molecule, the CC50 at 168 h in series [3] is greater than 100 µM.
For the molecule `CC(C)c1ccc(C(=O)NC(=S)Nc2ccc(C(F)(F)F)cn2)cc1`, the “Ratio EC50” value in series [4] was greater than 12; in series [5] it was greater than 4.8. In addition, the CC50 at 168 h in series [3] came out at 61.9 µM.
For `Cc1ccc(NC(=S)NC(=O)c2ccc(Cl)cc2)nc1`, in that order: 3.7, 3.8 and 43.8 µM.
For `O=C(NC(=S)Nc1ccc(Cl)cn1)c1ccc(Cl)cc1`, in that order: 7.5, 6.9 and 66.3 µM.
Regarding `O=C(NC(=S)Nc1ccc(C(F)(F)F)cn1)c1ccc(O)cc1`, the “Ratio EC50” value is given as 0.86 in [4] and greater than 4.8 in [5]. For the same molecule, the half-maximal cytotoxic concentration (CC50) at 168 h in series [3] is 23.7 µM.
In the case of `O=C(NC(=S)Nc1ccc(C(F)(F)F)cn1)c1ccc(Cl)cc1`, the “Ratio EC50” value in series [4] is reported as 0.032; in series [5], 0.005. Moreover, in [3], the CC50 at 168 h was greater than 100 µM. In addition, the CC50 in series [6], in series [7], in series [8], in [9], in series [10] and in [11] was greater than 100 µM in each case. Besides, the 50% cytotoxic concentration (CC50) in series [12] was 61.3 µM; in series [13], greater than 100 µM.
For the molecule `O=C(NC(=S)Nc1ccccn1)c1ccc(Cl)cc1`, the “Ratio EC50” value in series [4] is recorded as 7.6; in [5], 5.5. Moreover, the half-maximal cytotoxic concentration (CC50) at 168 h in [3] turned out to be 26.8 µM.
On to `O=C(NC(=S)Nc1ccc(C(F)(F)F)cn1)c1ccc(Br)cc1`, for which the “Ratio EC50” value is reported as 3.8 in series [4] and 2.7 in [5]. The CC50 at 168 h in [3] is greater than 100 µM.
The matching figures for `O=C(NC(=S)Nc1ccc(F)cn1)c1ccc(Cl)cc1`: 6.2, 8.1 and greater than 100 µM.
For `O=C(NC(=S)Nc1ccc(C(F)(F)F)cn1)c1ccc(F)cc1`, the figures for the “Ratio EC50” value in [4] and in series [5] were greater than 12 and greater than 4.8, respectively. In addition, the CC50 at 168 h in [3] stood at 42.2 µM.
The matching figures for `O=C(NC(=S)Nc1ccc(C(F)(F)F)cn1)c1ccc(C(F)(F)F)cc1`: 16, greater than 2.9 and greater than 100 µM.
Consider `C[C@H](Cn1cnc2c(N)ncnc21)OCP(=O)(O)O` [TENOFOVIR ANHYDROUS], for which the concentration giving a half-maximal response (EC50) with Hepatitis B virus [1] is 0.36 µM; in the series with Hepatitis B virus [2], greater than 2 µM.
As for `O=C(NC(=S)Nc1ccc(C(F)(F)F)cn1)c1ccc(I)cc1`, the entries for the “Ratio EC50” value in series [4] and in series [5] were greater than 12 and greater than 4.8, respectively. The cytotoxic concentration (CC50) at 168 h in [3] was greater than 100 µM.
As to `O=C(NC(=S)Nc1ccc([N+](=O)[O-])cn1)c1ccc(Cl)cc1`, the “Ratio EC50” value came out at 20 in series [4] and 12 in series [5]. Besides, in series [3], the CC50 at 168 h was greater than 100 µM.
The matching figures for `O=C(NC(=S)Nc1ccc(Br)cn1)c1ccc(Br)cc1`: greater than 12, greater than 4.8 and 41.8 µM.
As to `Cc1ccc(C(=O)NC(=S)Nc2ccc(C(F)(F)F)cn2)cc1`, the figures for the “Ratio EC50” value in series [4] and in series [5] were greater than 12 and greater than 4.8, respectively. Besides, the CC50 at 168 h in series [3] turned out to be 89.8 µM.
Turning to `CC(C)(C)c1ccc(C(=O)NC(=S)Nc2ccc(C(F)(F)F)cn2)cc1`, the “Ratio EC50” value is on record as greater than 12 in series [4] and greater than 4.8 in [5]. Besides, the CC50 at 168 h in series [3] is greater than 100 µM.
The matching figures for `O=C(NC(=S)Nc1ccc(C(F)(F)F)cn1)c1ccc([N+](=O)[O-])cc1`: 2.7, 0.37 and greater than 100 µM.
For `COc1ccc(C(=O)NC(=S)Nc2ccc(C(F)(F)F)cn2)cc1`, in that order: greater than 12, greater than 4.8 and 75.9 µM.
For `O=C(NC(=S)Nc1cc(-c2ccccc2)c(C(F)(F)F)cn1)c1ccc(Cl)cc1`, in that order: 22, 11 and greater than 100 µM.
Regarding `O=C(NC(=S)Nc1ccc(Br)cn1)c1ccc(C(F)(F)F)cc1`, the “Ratio EC50” value is 1.7 in series [4] and 0.63 in series [5]. Also, in series [3], the cytotoxic concentration (CC50) at 168 h is greater than 100 µM. The CC50 in series [6] was 92.7 µM; in series [7], greater than 100 µM; in series [8], greater than 100 µM; in series [9], 62.1 µM; in series [10], greater than 100 µM; in series [11], 81.1 µM. For the same molecule, the half-maximal cytotoxic concentration (CC50) is 76.3 µM in series [12] and greater than 100 µM in [13].
Regarding `O=C(NC(=S)Nc1cc2ccccc2cn1)c1ccc(Cl)cc1`, the “Ratio EC50” value came out at 2.9 in series [4] and 31 in [5]. Moreover, the CC50 at 168 h in series [3] turned out to be 79.1 µM.
